Results taken from ChEMBL document CHEMBL4811225 (J Med Chem, 2021).
pIC50: −log10 of the molar value. Where a SMILES comes first, the peptide text is derived from it. Bridges are numbered along the chain shown (N, C = ends).

Tests used:
Homo sapiens [1] = species: Homo sapiens; assay: Selectivity ratio of IC50 for human alpha3beta2 nAChR to IC50 for human alpha6/alpha3beta4 nAChR
Summary of the method: (§1)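 Ratio of each subtype's IC50, from TEVC inhibition of ACh-evoked currents in X. laevis oocytes, to the IC50 at the same species' α6/α3β4 nAChR; IC50 values with 95% CI, n = number of oocytes.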

Homo sapiens [2] = species: Homo sapiens; assay: Selectivity ratio of IC50 for human alpha9alpha10 nAChR to IC50 for human alpha6/alpha3beta4 nAChR; summary of the method: as §1
[3] = target: Neuronal acetylcholine receptor; alpha3/beta4 (Homo sapiens, UniProt P30926+P32297); assay: Inhibition of human alpha3beta4 nAChR expressed in Xenopus laevis oocytes assessed as inhibition of acetylcholine-induced current response by two-electrode voltage-clamp method; format: cell-based, Oocyte
Summary of the method: (§2)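 TEVC on stage IV–V oocytes 1–5 days after equal-ratio cRNA injection (α2β4, α3β4, α4β4, α7). ACh 300 μM, 1 s pulses at 60 s intervals under frog saline perfusion. Peptide perfused to 1 μM, normalized to average of three control responses; higher concentrations by 5 min static bath. IC50 with 95% CI, n oocytes.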

[4] = target: Neuronal acetylcholine receptor; alpha4/beta4 (Rattus norvegicus, UniProt P09483+P12392); format: cell-based, Oocyte
Homo sapiens [5] = species: Homo sapiens; assay: Selectivity ratio of IC50 for human alpha4beta4 nAChR to IC50 for human alpha6/alpha3beta4 nAChR; summary of the method: as §1
[6] = target: Neuronal acetylcholine receptor subunit alpha-7 (Homo sapiens, UniProt P36544); assay: Inhibition of human alpha7 nAChR expressed in Xenopus laevis oocytes assessed as inhibition of acetylcholine-induced current response by two-electrode voltage-clamp method; format: cell-based, Oocyte; summary of the method: as §2
[7] = target: Nicotinic acetylcholine receptor alpha6/alpha3/beta4 (Homo sapiens, UniProt P30926+P32297+Q15825); conditions: Oocyte
[8] = target: T1, Neuronal acetylcholine receptor; alpha4/beta2 (Homo sapiens, UniProt P17787+P43681); assay: Inhibition of human alpha4beta2 nAChR expressed in Xenopus laevis oocytes assessed as inhibition of acetylcholine-induced current response by two-electrode voltage-clamp method; format: cell-based, Oocyte
Summary of the method: (§3)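 Two-electrode voltage clamp of stage IV–V oocytes 1–5 days after equal-ratio cRNA injection; ACh 100 μM (β2-containing subtypes, α9α10), 1 s every 60 s in frog saline. Peptide perfused up to 1 μM, responses normalized to mean of three control responses; above 1 μM, 5 min static bath. IC50 with 95% CI; n = oocytes.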

[9] = target: Neuronal acetylcholine receptor; alpha2/beta4 (Homo sapiens, UniProt P30926+Q15822); assay: Inhibition of human alpha2beta4 nAChR expressed in Xenopus laevis oocytes assessed as inhibition of acetylcholine-induced current response at 10 uM by two-electrode voltage-clamp method relative to control; format: cell-based; conditions: Oocyte
Summary of the method: (§4)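 Stage IV–V X. laevis oocytes expressing equal-ratio cRNAs of α2β4, α3β4, α4β4 or α7 subunits; TEVC 1–5 days after injection. ACh 300 μM, 1 s at 60 s intervals. 10 μM peptide as 5 min static bath, normalized to ACh response after 5 min bath of control saline; mean ± SD, n = 4.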

Rattus norvegicus [10] = species: Rattus norvegicus; assay: Selectivity ratio of IC50 for rat alpha3beta4 nAChR to IC50 for rat alpha6/alpha3beta4 nAChR; summary of the method: as §1
[11] = target: Neuronal acetylcholine receptor; alpha3/beta2 (Homo sapiens, UniProt P17787+P32297); assay: Inhibition of human alpha3beta2 nAChR expressed in Xenopus laevis oocytes assessed as inhibition of acetylcholine-induced current response at 10 uM by two-electrode voltage-clamp method relative to control; format: cell-based; conditions: Oocyte
Summary of the method: (§5)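 Oocytes (stage IV–V) injected with equal-ratio cRNAs of cloned subunits; TEVC 1–5 days post-injection. ACh 100 μM for β2-containing and α9α10 subtypes, 1 s pulses every 60 s. Peptide 10 μM in 5 min static bath; response normalized to ACh response after 5 min control-saline bath; mean ± SD, n = 4.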

Homo sapiens [12] = species: Homo sapiens; assay: Selectivity ratio of IC50 for human alpha7 nAChR to IC50 for human alpha6/alpha3beta4 nAChR; summary of the method: as §1
Rattus norvegicus [13] = species: Rattus norvegicus; assay: Selectivity ratio of IC50 for rat alpha9alpha10 nAChR to IC50 for rat alpha6/alpha3beta4 nAChR; summary of the method: as §1
[14] = target: T1, Neuronal acetylcholine receptor; alpha4/beta2; assay: Inhibition of human alpha4beta2 nAChR expressed in Xenopus laevis oocytes assessed as inhibition of acetylcholine-induced current response at 10 uM by two-electrode voltage-clamp method relative to control; format: cell-based; conditions: Oocyte; summary of the method: as §5
[15] = target: Nicotinic acetylcholine receptor alpha9/alpha10 (Rattus norvegicus, UniProt P43144+Q9JLB5); assay: Inhibition of rat alpha9alpha10 nAChR expressed in Xenopus laevis oocytes assessed as inhibition of acetylcholine-induced current response by two-electrode voltage-clamp method; format: cell-based, Oocyte; summary of the method: as §3
[16] = target: Nicotinic acetylcholine receptor alpha9/alpha10 (Rattus norvegicus) (UniProt P43144+Q9JLB5); assay: Inhibition of rat alpha9alpha10 nAChR expressed in Xenopus laevis oocytes assessed as inhibition of acetylcholine-induced current response at 10 uM by two-electrode voltage-clamp method relative to control; format: cell-based; conditions: Oocyte; summary of the method: as §5
[17] = target: Nicotinic acetylcholine receptor alpha6/alpha3/beta4 (Rattus norvegicus) (UniProt P04757+P12392+P43143); assay: Inhibition of rat alpha6beta4 nAChR expressed in Xenopus laevis oocytes assessed as recovery of acethylcholine-evoked currents at 10 uM treated for 10 mins followed by compound washout by two-electrode voltage-clamp method relative to control; format: cell-based; set-up: scale not given: the % may be the effect or the level left; conditions: Oocyte
[18] = target: Neuronal acetylcholine receptor; alpha4/beta2 (Rattus norvegicus) (UniProt P09483+P12390); assay: Inhibition of rat alpha4beta2 nAChR expressed in Xenopus laevis oocytes assessed as inhibition of acetylcholine-induced current response at 10 uM by two-electrode voltage-clamp method relative to control; format: cell-based; conditions: Oocyte; summary of the method: as §5
[19] = target: Neuronal acetylcholine receptor; alpha2/beta4 (Rattus norvegicus) (UniProt P12389+P12392); assay: Inhibition of rat alpha2beta4 nAChR expressed in Xenopus laevis oocytes assessed as inhibition of acetylcholine-induced current response at 10 uM by two-electrode voltage-clamp method relative to control; format: cell-based; conditions: Oocyte; summary of the method: as §4
[20] = target: Nicotinic acetylcholine receptor alpha-1/beta-1/delta/epsilon (Homo sapiens, UniProt P02708+P11230+Q04844+Q07001); assay: Inhibition of human alpha1beta1deltaepsilon nAChR expressed in Xenopus laevis oocytes assessed as inhibition of acetylcholine-induced current response by two-electrode voltage-clamp method; format: cell-based, Oocyte
Summary of the method: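 Stage IV–V X. laevis oocytes nucleus-injected with equal ratios of human α1, β1, δ, ε cDNAs; TEVC 1–5 days after injection. ACh 100 μM, 1 s every 60 s.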

[21] = target: Nicotinic acetylcholine receptor alpha-1/beta-1/delta/epsilon (Homo sapiens) (UniProt P02708+P11230+Q07001+Q04844); assay: Inhibition of human alpha1beta1deltaepsilon nAChR expressed in Xenopus laevis oocytes assessed as inhibition of acetylcholine-induced current response at 10 uM by two-electrode voltage-clamp method relative to control; format: cell-based; conditions: Oocyte
Summary of the method: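 Human α1, β1, δ and ε cDNAs injected in equal ratios into the nucleus of stage IV–V X. laevis oocytes; TEVC 1–5 days later. ACh 100 μM, 1 s pulses at 60 s intervals. Peptide 10 μM applied as 5 min static bath; response normalized to ACh response after 5 min bath of control saline; mean ± SD, n = 4.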

Sequence of Neuronal acetylcholine receptor; alpha4/beta4 (P09483 whole entry): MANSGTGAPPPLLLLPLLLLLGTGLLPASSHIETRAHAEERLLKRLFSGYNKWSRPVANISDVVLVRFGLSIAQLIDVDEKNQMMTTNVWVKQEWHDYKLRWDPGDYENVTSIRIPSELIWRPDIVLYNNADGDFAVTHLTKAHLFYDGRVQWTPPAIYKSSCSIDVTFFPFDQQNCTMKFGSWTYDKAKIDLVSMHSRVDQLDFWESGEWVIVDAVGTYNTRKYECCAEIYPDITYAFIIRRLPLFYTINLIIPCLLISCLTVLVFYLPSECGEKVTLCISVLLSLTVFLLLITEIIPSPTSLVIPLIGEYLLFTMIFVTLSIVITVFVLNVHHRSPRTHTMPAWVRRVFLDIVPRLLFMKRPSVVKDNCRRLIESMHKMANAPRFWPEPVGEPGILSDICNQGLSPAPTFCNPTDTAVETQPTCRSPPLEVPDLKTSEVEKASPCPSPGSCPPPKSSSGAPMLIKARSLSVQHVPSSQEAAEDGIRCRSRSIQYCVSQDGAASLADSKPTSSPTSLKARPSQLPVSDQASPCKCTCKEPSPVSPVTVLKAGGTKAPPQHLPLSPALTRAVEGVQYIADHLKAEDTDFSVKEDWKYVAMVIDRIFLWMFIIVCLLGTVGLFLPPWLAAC
Sequence of Neuronal acetylcholine receptor; alpha4/beta4 (P12392 whole entry): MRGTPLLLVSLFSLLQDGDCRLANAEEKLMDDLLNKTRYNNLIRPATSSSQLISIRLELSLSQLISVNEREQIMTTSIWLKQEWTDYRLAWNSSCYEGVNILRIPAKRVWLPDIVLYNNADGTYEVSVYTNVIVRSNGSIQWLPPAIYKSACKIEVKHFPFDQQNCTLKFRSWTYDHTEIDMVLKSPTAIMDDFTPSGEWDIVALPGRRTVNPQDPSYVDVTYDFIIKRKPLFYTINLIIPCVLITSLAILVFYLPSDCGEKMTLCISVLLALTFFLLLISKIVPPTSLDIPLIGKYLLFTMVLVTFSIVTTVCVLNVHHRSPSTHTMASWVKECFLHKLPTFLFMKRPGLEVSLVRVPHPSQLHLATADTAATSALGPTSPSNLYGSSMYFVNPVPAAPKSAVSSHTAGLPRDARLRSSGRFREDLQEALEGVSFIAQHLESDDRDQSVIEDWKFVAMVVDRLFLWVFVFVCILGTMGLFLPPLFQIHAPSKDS
Sequence of Nicotinic acetylcholine receptor alpha9/alpha10 (P43144 whole entry): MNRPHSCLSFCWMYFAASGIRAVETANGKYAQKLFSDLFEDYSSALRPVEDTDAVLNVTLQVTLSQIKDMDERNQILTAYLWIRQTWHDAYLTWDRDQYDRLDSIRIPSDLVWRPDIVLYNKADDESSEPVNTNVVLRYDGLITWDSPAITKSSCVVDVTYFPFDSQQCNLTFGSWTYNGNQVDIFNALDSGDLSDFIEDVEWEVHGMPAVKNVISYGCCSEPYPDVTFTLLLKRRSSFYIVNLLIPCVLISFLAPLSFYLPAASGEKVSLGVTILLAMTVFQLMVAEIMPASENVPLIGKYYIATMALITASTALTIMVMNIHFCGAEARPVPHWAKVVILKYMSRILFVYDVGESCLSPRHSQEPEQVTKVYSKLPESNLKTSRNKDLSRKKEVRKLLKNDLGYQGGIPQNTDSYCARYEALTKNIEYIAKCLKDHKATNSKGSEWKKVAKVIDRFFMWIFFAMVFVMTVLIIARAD
Sequence of Nicotinic acetylcholine receptor alpha9/alpha10 (Q9JLB5 whole entry): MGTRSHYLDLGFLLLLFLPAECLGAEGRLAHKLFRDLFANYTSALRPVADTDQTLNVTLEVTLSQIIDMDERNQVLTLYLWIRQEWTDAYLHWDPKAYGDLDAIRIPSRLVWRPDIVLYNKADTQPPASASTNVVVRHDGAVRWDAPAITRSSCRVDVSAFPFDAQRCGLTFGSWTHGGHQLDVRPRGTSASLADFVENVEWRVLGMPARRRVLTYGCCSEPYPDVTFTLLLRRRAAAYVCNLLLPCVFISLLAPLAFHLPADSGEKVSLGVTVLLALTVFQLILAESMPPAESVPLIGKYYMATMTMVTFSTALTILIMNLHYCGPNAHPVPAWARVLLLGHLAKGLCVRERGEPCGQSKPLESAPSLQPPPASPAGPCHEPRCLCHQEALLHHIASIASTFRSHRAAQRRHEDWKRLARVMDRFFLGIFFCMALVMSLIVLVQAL
Sequence of Nicotinic acetylcholine receptor alpha-1/beta-1/delta/epsilon (P02708 whole entry): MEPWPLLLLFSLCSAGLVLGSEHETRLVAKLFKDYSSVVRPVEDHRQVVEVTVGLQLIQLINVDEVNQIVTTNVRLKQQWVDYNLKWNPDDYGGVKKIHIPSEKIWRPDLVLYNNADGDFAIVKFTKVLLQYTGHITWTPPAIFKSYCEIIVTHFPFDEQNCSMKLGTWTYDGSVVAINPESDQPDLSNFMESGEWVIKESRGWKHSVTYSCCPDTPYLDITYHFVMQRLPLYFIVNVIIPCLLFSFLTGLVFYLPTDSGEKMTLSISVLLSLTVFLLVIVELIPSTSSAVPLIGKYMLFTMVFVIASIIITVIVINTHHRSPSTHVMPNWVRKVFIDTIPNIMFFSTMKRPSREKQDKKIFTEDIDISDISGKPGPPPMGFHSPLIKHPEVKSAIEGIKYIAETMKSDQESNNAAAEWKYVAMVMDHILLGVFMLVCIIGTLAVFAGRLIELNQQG
Sequence of Nicotinic acetylcholine receptor alpha-1/beta-1/delta/epsilon (P11230 whole entry): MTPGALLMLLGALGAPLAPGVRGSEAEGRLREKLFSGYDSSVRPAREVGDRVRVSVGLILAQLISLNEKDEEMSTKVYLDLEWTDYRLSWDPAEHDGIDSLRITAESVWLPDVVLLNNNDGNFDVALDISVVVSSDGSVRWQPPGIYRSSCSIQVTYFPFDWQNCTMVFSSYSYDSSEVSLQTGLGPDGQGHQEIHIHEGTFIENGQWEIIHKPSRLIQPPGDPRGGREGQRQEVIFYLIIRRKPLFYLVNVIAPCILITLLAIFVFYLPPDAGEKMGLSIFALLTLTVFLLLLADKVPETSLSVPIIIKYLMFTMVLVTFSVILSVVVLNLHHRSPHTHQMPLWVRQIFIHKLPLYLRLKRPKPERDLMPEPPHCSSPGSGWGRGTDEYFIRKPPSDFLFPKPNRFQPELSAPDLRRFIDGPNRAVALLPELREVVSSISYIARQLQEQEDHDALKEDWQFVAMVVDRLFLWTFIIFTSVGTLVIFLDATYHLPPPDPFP
Sequence of Nicotinic acetylcholine receptor alpha-1/beta-1/delta/epsilon (Q07001 whole entry): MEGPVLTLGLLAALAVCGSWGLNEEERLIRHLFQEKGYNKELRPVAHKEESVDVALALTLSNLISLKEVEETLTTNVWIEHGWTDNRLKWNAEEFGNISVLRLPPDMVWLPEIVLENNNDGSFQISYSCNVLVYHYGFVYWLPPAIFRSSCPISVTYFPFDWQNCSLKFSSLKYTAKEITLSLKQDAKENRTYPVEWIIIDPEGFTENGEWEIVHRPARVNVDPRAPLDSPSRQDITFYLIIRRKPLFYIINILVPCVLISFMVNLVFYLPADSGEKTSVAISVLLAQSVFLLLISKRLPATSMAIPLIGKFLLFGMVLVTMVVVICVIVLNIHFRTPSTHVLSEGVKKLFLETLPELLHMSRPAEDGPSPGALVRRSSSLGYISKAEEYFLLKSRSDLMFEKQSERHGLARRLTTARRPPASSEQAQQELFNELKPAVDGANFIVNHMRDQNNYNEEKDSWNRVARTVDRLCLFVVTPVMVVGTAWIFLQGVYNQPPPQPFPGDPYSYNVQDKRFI
Sequence of Nicotinic acetylcholine receptor alpha-1/beta-1/delta/epsilon (Q04844 whole entry): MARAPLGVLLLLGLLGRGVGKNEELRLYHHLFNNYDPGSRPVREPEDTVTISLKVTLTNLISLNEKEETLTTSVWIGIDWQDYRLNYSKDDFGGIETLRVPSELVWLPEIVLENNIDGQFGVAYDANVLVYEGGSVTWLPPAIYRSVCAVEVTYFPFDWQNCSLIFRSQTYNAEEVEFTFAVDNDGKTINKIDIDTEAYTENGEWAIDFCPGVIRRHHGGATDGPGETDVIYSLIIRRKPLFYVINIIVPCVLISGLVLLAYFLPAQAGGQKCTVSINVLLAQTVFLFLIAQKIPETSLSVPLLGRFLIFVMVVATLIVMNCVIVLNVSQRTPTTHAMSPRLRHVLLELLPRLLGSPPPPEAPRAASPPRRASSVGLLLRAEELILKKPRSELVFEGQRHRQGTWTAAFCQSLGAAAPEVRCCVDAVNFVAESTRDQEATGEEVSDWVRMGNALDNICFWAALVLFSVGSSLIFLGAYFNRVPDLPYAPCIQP
Sequence of Neuronal acetylcholine receptor subunit alpha-7 (P36544 whole entry): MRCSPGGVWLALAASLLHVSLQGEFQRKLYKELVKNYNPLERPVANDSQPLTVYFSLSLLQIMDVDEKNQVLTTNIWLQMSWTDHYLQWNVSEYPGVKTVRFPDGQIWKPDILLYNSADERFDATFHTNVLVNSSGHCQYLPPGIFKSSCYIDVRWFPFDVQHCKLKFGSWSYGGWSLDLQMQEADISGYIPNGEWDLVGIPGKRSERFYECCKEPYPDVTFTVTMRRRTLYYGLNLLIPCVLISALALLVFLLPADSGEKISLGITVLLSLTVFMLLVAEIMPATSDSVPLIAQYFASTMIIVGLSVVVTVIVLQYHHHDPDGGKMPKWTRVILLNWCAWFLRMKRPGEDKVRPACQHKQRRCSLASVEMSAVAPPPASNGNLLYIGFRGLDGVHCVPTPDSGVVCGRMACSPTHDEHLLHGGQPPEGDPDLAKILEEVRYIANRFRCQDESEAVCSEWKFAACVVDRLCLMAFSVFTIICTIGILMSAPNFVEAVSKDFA

Question: `CC[C@H](C)[C@@H]1NC(=O)[C@H](CCC(=O)O)NC(=O)[C@@H]2CCCN2C(=O)[C@H](Cc2cnc[nH]2)NC(=O)[C@H](CC(N)=O)NC(=O)[C@H](C(C)C)NC(=O)[C@H](CC(N)=O)NC(=O)[C@@H]2CSSC[C@H](NC(=O)CN)C(=O)N[C@@H](CSSC[C@@H](C(N)=O)NC1=O)C(=O)N[C@@H](CO)C(=O)N[C@@H](Cc1cnc[nH]1)C(=O)N1CCC[C@H]1C(=O)N[C@@H](C(C)C)C(=O)N2` (H-GCCSHPVCNVNHPEIC-NH2; disulfide 2-8, 3-16) was tested. Which Ratio IC50 (Homo sapiens [1]) did it give?
Answer: > 50000

Question: And the Ratio IC50 (Homo sapiens [2])?
Answer: > 50000

Question: And the pIC50 [3]?
Answer: 6.75

Question: What about the pIC50 [4] of the same molecule?
Answer: < 5.00

Question: And the Ratio IC50 (Homo sapiens [5])?
Answer: 20100

Question: And the pIC50 [6]?
Answer: < 5.00

Question: What about the deltalogIC50 [7] of the same molecule?
Answer: -1.5

Question: And the pIC50 [8]?
Answer: < 5.00

Question: And the inhibition [9]?
Answer: 84%

Question: What about the Ratio IC50 (Rattus norvegicus [10]) of the same molecule?
Answer: 489

Question: And the inhibition [11]?
Answer: 76%

Question: And the Ratio IC50 (Homo sapiens [12])?
Answer: > 50000

Question: What about the Ratio IC50 (Rattus norvegicus [13]) of the same molecule?
Answer: > 20000

Question: And the inhibition [14]?
Answer: 91%

Question: And the pIC50 [15]?
Answer: < 5.00

Question: And the inhibition [16]?
Answer: 69%

Question: And the Activity [17]?
Answer: 6%

Question: And the inhibition [18]?
Answer: 81%

Question: And the inhibition [19]?
Answer: 85%

Question: And the pIC50 [20]?
Answer: < 5.00

Question: What about the inhibition [21] of the same molecule?
Answer: 93%
